≈ marks a conversion by molar mass, not a printed value.
Experiments:
[1] = test system: Staphylococcus saprophyticus; assay: Antibacterial activity against Staphylococcus saprophyticus ATCC 15305 after 24 hrs by broth microdilution method; type: functional; conditions: ATCC 15305, 24 h
[2] = test system: Staphylococcus aureus; assay: Antibacterial activity against Staphylococcus aureus ATCC 12598 after 24 hrs by broth microdilution method; type: functional; conditions: ATCC 12598, 24 h
In short: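 CLSI broth microdilution. Incubation 37 °C for 24 h. MIC is the lowest concentration with no visible bacterial growth. DMSO stocks diluted in culture medium to a final DMSO of 0.1%.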

[3] = test system: Staphylococcus haemolyticus; assay: Antibacterial activity against Staphylococcus haemolyticus ATCC 29970 after 24 hrs by broth microdilution method; type: functional; conditions: ATCC 29970, 24 h
[4] = test system: Staphylococcus epidermidis; assay: Antibacterial activity against Staphylococcus epidermidis ATCC 12228 after 24 hrs by broth microdilution method; type: functional; conditions: ATCC 12228, 24 h
[5] = test system: Staphylococcus lugdunensis; assay: Antibacterial activity against Staphylococcus lugdunensis isolate NTUH after 24 hrs by broth microdilution method; type: functional
[6] = test system: Staphylococcus epidermidis; assay: Antibacterial activity against Staphylococcus epidermidis ATCC 35984 after 24 hrs by broth microdilution method; type: functional; conditions: RP62A
[7] = test system: Staphylococcus hominis; assay: Antibacterial activity against Staphylococcus hominis ATCC 27844 after 24 hrs by broth microdilution method; type: functional; conditions: ATCC 27844, 24 h
[8] = test system: Staphylococcus aureus; assay: Antibacterial activity against methicillin-resistant Staphylococcus aureus ATCC 49476 after 24 hrs by broth microdilution method; conditions: ATCC 49476, 24 h
[9] = test system: Staphylococcus intermedius; assay: Antibacterial activity against Staphylococcus intermedius ATCC 29663 after 24 hrs by broth microdilution method; type: functional; conditions: ATCC 29663, 24 h
[10] = test system: Staphylococcus aureus; assay: Antibacterial activity against methicillin-resistant Staphylococcus aureus ATCC 33592 after 24 hrs by broth microdilution method; type: functional; conditions: ATCC 33592, 24 h
In short: (§1)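 CLSI broth microdilution. Bacteria grown overnight on LB agar, suspended in PBS, then exposed to test agents at 0.25 to 64 µg/mL in triplicate. Incubation 37 °C for 24 h. MIC is the lowest concentration with no visible bacterial growth. DMSO stocks diluted in culture medium to a final DMSO of 0.1%.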

[11] = test system: Staphylococcus aureus; assay: Antibacterial activity against Staphylococcus aureus ATCC 29213 after 24 hrs by broth microdilution method; type: functional; conditions: ATCC 29213, 24 h
[12] = test system: Staphylococcus aureus; assay: Antibacterial activity against methicillin-resistant Staphylococcus aureus expressing […] subtype VT after 24 hrs by broth microdilution method; type: functional; in short: as §1
[13] = Selectivity ratio of IC50 for human HT-29 cells to MIC for Staphylococcus aureus ATCC 29213; type: functional
In short: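 Ratio of HT-29 IC50 (MTT assay, 24 h exposure) to MIC against S. aureus ATCC 29213 (CLSI broth microdilution, 24 h, 37 °C).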

[14] = test system: HT-29; assay: Antiproliferative activity against human HT-29 cells after 24 hrs by MTT assay; type: cell-based; conditions: HT-29, 24 h
In short: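 HT-29 human colon adenocarcinoma cells seeded at 1 × 10⁴ cells/well in RPMI 1640 with 10% FBS and 10 µg/mL gentamicin, left overnight at 37 °C, 5% CO₂. Medium then replaced with medium holding test agents (final DMSO 0.1%; DMSO-only controls), at least 6 wells per condition, for 24 h. Viability read by MTT (0.5 mg/mL, 2 h, 37 °C), DMSO solubilization, absorbance 570 nm.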

[15] = test system: Mus musculus; assay: Toxicity in C57BL/6 mouse infected with methicillin-resistant Staphylococcus aureus ATCC 33592 assessed as mortality at 30 mg/kg, ip administered 1 hr post infection; type: organism-based; design: dose 30 mg/kg, route intraperitoneal; conditions: in vivo
In short: (§2)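 Female C57BL/6 mice, N = 5 per group, were infected ip with a 100% lethal dose of MRSA, 7 × 10⁷ CFU in 0.3 ml PBS. At 1 h they received one ip dose of 30 mg/kg in vehicle (40% PEG-400, 10% […], 10% DMSO in normal saline). Body weight and morbidity were recorded daily for 7 days. Mice were sacrificed on significant morbidity, including 20% weight loss.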

[16] = test system: Staphylococcus aureus; assay: Antibacterial activity against methicillin-resistant Staphylococcus aureus ATCC 33592 infected in C57BL/6 mouse assessed as mouse survival time at 30 mg/kg, ip administered 1 hr post infection; type: functional; conditions: route intraperitoneal; in short: as §2
[17] = test system: Mus musculus; assay: Toxicity in C57BL/6 mouse infected with methicillin-resistant Staphylococcus aureus ATCC 33592 assessed as weight loss at 30 mg/kg, ip administered 1 hr post infection measured on day 1 post infection; type: organism-based; design: dose 30 mg/kg, route intraperitoneal; conditions: in vivo; in short: as §2
[18] = test system: Staphylococcus aureus; assay: Bactericidal activity against Staphylococcus aureus ATCC 29213 assessed as decrease in bacterial count at 8 times compound MIC after 24 hrs by time-kill assay; type: functional; design: scale not given: the % may be the effect or the level left
In short: (§3)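 S. aureus ATCC 29213 at 5 × 10⁵ CFU/mL in CAMHB exposed to test agents at 2-, 4- and 8-fold MIC, in triplicate. DMSO-matched medium served as control. At successive times, aliquots serially diluted in PBS and plated on LB agar (37 °C, 16 h). Counts given as CFU/mL, mean ± SD (n = 3); 99.9% killing used as reference.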

[19] = test system: Staphylococcus aureus; assay: Bactericidal activity against Staphylococcus aureus ATCC 29213 assessed as decrease in bacterial count at 2 to 8 times compound MIC by time-kill assay; type: functional, organism-based; conditions: TDE = time-dependent effect; in short: as §3
[20] = test system: Mus musculus; assay: Toxicity in C57BL/6 mouse infected with methicillin-resistant Staphylococcus aureus ATCC 33592 assessed as weight loss at 30 mg/kg, ip administered 1 hr post infection measured on day 3 to 6 post infection; type: organism-based; design: dose 30 mg/kg, route intraperitoneal; conditions: in vivo; in short: as §2

Row | Compound | MIC [1] | MIC [2] | MIC [3] | MIC [4] | MIC [5] | MIC [6] | MIC [7] | MIC [8] | MIC [9] | MIC [10] | MIC [11] | MIC [12] | Ratio [13] | IC50 [14] | Activity [15] | Survival [16] | Activity [17] | Activity [18] | Activity [19] | Activity [20]
1 | CC1(C)S[C@@H]2[C@H](NC(=O)[C@H](N)c3ccccc3)C(=O)N2[C@H]1C(=O)O [AMPICILLIN] | 0.5 µg/mL (≈ 1.43 µM) | 0.25 µg/mL (≈ 0.715 µM) | 0.25 µg/mL (≈ 0.715 µM) | 16 µg/mL (≈ 45.8 µM) | 32 µg/mL (≈ 91.6 µM) | 64 µg/mL (≈ 183 µM) | < 0.0625 µg/mL | 64 µg/mL (≈ 183 µM) | 0.125 µg/mL (≈ 0.358 µM) | > 64 µg/mL | 8 µg/mL (≈ 22.9 µM) | > 64 µg/mL |  |  |  |  |  |  |  | 
2 | NCCC(=O)Nc1ccc(-n2nc(C(F)(F)F)cc2-c2ccc3c(c2)oc2ccccc23)cc1 |  |  |  |  |  | 4 µg/mL (≈ 8.61 µM) |  |  |  |  | 4 µg/mL (≈ 8.61 µM) |  | 1.8 |  |  |  |  |  |  | 
3 | NCC(=O)Nc1ccc(-n2nc(C(F)(F)F)cc2-c2ccc3c(c2)Nc2ccccc2S3)cc1 |  |  |  |  |  | 4 µg/mL (≈ 8.31 µM) |  |  |  |  | 4 µg/mL (≈ 8.31 µM) |  | 1.6 |  |  |  |  |  |  | 
4 | Cc1ccc(-c2cc(C(F)(F)F)nn2-c2ccc(NS(N)(=O)=O)cc2)cc1 |  | 4 µg/mL (≈ 10.1 µM) |  | 4 µg/mL (≈ 10.1 µM) | 16 µg/mL (≈ 40.4 µM) | 4 µg/mL (≈ 10.1 µM) |  | 4 µg/mL (≈ 10.1 µM) | 8 µg/mL (≈ 20.2 µM) | 4 µg/mL (≈ 10.1 µM) | 4 µg/mL (≈ 10.1 µM) | 4 µg/mL (≈ 10.1 µM) | 7 | 28 µg/mL (≈ 70.6 µM) |  |  |  |  |  | 
5 | NS(=O)(=O)Nc1ccc(-n2nc(C(F)(F)F)cc2-c2ccc(-c3ccccc3)cc2)cc1 |  | 1 µg/mL (≈ 2.18 µM) |  |  | 2 µg/mL (≈ 4.36 µM) |  |  | 1 µg/mL (≈ 2.18 µM) | 2 µg/mL (≈ 4.36 µM) | 1 µg/mL (≈ 2.18 µM) | 1 µg/mL (≈ 2.18 µM) | 1 µg/mL (≈ 2.18 µM) | 16 |  |  |  |  |  |  | 
6 | NS(=O)(=O)Nc1ccc(-n2nc(C(F)(F)F)cc2-c2ccc3cc4ccccc4cc3c2)cc1 | 8 µg/mL (≈ 16.6 µM) |  | 16 µg/mL (≈ 33.2 µM) | 2 µg/mL (≈ 4.15 µM) | 4 µg/mL (≈ 8.29 µM) |  | 2 µg/mL (≈ 4.15 µM) | 2 µg/mL (≈ 4.15 µM) | 4 µg/mL (≈ 8.29 µM) | 2 µg/mL (≈ 4.15 µM) |  | 2 µg/mL (≈ 4.15 µM) | 2.8 | 11 µg/mL (≈ 22.8 µM) |  |  |  |  |  | 
7 | Cc1ccc(-c2ccc(-c3cc(C(F)(F)F)nn3-c3ccc(NS(N)(=O)=O)cc3)cc2)cc1 |  | 1 µg/mL (≈ 2.12 µM) |  | 1 µg/mL (≈ 2.12 µM) | 2 µg/mL (≈ 4.23 µM) |  |  | 1 µg/mL (≈ 2.12 µM) | 2 µg/mL (≈ 4.23 µM) | 1 µg/mL (≈ 2.12 µM) | 1 µg/mL (≈ 2.12 µM) | 1 µg/mL (≈ 2.12 µM) | 9 |  |  |  |  |  |  | 
8 | NS(=O)(=O)Nc1ccc(-n2nc(C(F)(F)F)cc2-c2ccc(-c3ccc(Br)cc3)cc2)cc1 |  | 1 µg/mL (≈ 1.86 µM) |  | 1 µg/mL (≈ 1.86 µM) | 2 µg/mL (≈ 3.72 µM) |  |  | 1 µg/mL (≈ 1.86 µM) | 2 µg/mL (≈ 3.72 µM) | 1 µg/mL (≈ 1.86 µM) | 1 µg/mL (≈ 1.86 µM) | 1 µg/mL (≈ 1.86 µM) | 10 |  |  |  |  |  |  | 
9 | NS(=O)(=O)Nc1ccc(-n2nc(C(F)(F)F)cc2-c2c3ccccc3cc3ccccc23)cc1 |  |  |  |  | 4 µg/mL (≈ 8.29 µM) | 1 µg/mL (≈ 2.07 µM) |  |  | 0.5 µg/mL (≈ 1.04 µM) |  |  |  | 40 | 20 µg/mL (≈ 41.5 µM) | Toxic | 7 days | Toxic | 99.99% | tde | Non-toxic
10 | NCCCC[C@H](N)C(=O)Nc1ccc(-n2nc(C(F)(F)F)cc2-c2ccc3c(c2)Nc2ccccc2S3)cc1 |  |  |  |  |  |  |  |  |  |  | 2 µg/mL (≈ 3.62 µM) |  | 2.6 | 5.2 µg/mL (≈ 9.41 µM) |  |  |  |  |  | 
11 | NC(=O)c1ccc(-n2nc(C(F)(F)F)cc2-c2c3ccccc3cc3ccccc23)cc1 |  |  |  |  | 4 µg/mL (≈ 9.27 µM) | 2 µg/mL (≈ 4.64 µM) |  |  | 4 µg/mL (≈ 9.27 µM) | 4 µg/mL (≈ 9.27 µM) | 2 µg/mL (≈ 4.64 µM) |  | 6 | 12 µg/mL (≈ 27.8 µM) |  |  |  | 99.14% | tde | 
12 | NCCC(=O)Nc1ccc(-n2nc(C(F)(F)F)cc2-c2ccc3c(c2)Nc2ccccc2S3)cc1 |  |  |  |  |  | 4 µg/mL (≈ 8.07 µM) |  |  |  |  | 4 µg/mL (≈ 8.07 µM) |  | 1.9 | 7.5 µg/mL (≈ 15.1 µM) |  |  |  |  |  | 

From ChEMBL document CHEMBL2057145, “Development of novel antibacterial agents against methicillin-resistant Staphylococcus aureus” (Bioorg Med Chem, 2012)
